# Activity calls are given as the source filed them. No cut-off for these calls is given here.
# Columns and labels:
# [1] = Solubility of the compound in water; type: physicochemical; conditions: buffer
# [2] = system: Nucleic Acid; experiment: Binding affinity to 5'-AAATTT-3' DNA; type: nucleic-acid assay
# [3] = system: Nucleic Acid; experiment: Binding affinity to DNA minor-groove 5'-ACCGGT-3' sequence; type: nucleic-acid assay
# [4] = system: Nucleic Acid; experiment: Binding affinity to 5'-ACGCGT-3' DNA assessed as macroscopic binding constant K1 by surface plasmon resonance-biosensor method; type: nucleic-acid assay
# In short: (§1)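 SPR biosensor at 25 °C. 5'-biotinylated DNA hairpins, about 400 RU, were captured on streptavidin chips, with one blank flow cell as reference. Running buffer was 0.01 M cacodylic acid pH 6.25, 0.1 M NaCl, 1 mM EDTA, 0.005% P20. Known polyamide concentrations were injected and fitted to one- or two-site models to give K1 and K2.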
# [5] = system: Nucleic Acid; experiment: Binding affinity to DNA minor-groove 5'-ACGCGT-3' sequence; type: nucleic-acid assay
# [6] = system: Nucleic Acid; experiment: Binding affinity to 5'-AAATTT-3' DNA assessed as macroscopic binding constant K1 by surface plasmon resonance-biosensor method; type: nucleic-acid assay; in short: as §1
# [7] = system: Nucleic Acid; experiment: Binding affinity to 5'-ACGCGT-3' sequence in 125 bp 5'-[32P]-radiolabeled DNA at 0.05 uM after 30 mins by DNase1 footprinting analysis; type: nucleic-acid assay
# In short: (§2)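 A 125 bp radiolabeled PCR fragment was incubated 30 min at room temperature with polyamide in 10 mM Tris, 10 mM NaCl, pH 7. DNase I (0.02 U, with Mg2+/Mn2+, pH 8.0) then cleaved for 3 min, stopped by freezing on dry ice. Products were resolved on a denaturing 10% polyacrylamide urea gel and read by autoradiography.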
# [8] = system: Nucleic Acid; experiment: Binding affinity to 5'-AAATTT-3' DNA assessed as change in melting temperature at 1:3 of DNA/compound ratio by spectrophotometry; type: nucleic-acid assay
# In short: (§3)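 UV thermal melt (Cary spectrophotometer) of each duplex, 1 µM DNA with 3 µM polyamide, in 10 mM phosphate buffer with 12.5 mM NaCl, 1 mM EDTA, pH 6.2. ΔTM is the melting temperature of the DNA–polyamide complex minus that of duplex DNA alone.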
# [9] = system: Nucleic Acid; experiment: Binding affinity to 5'-ACGCGT-3' DNA assessed as change in melting temperature at 1:3 of DNA/compound ratio by spectrophotometry; type: nucleic-acid assay; in short: as §3
# [10] = system: Nucleic Acid; experiment: Binding affinity to 5'-ACGCGT-3' sequence in 125 bp 5'-[32P]-radiolabeled DNA at 0.5 uM after 30 mins by DNase1 footprinting analysis; type: nucleic-acid assay; in short: as §2
# [11] = system: Nucleic Acid; experiment: Binding affinity to 5'-ACGCGT-3' DNA at 9:500 of DNA/compound ratio by CD spectral analysis; type: nucleic-acid assay
# [12] = system: Nucleic Acid; experiment: Binding affinity to 5'-ACGCGT-3' DNA by surface plasmon resonance-biosensor method; type: nucleic-acid assay; in short: as §1
# [13] = system: Nucleic Acid; experiment: Binding affinity to 5'-AAATTT-3' DNA at 9:500 of DNA/compound ratio by CD spectral analysis; type: nucleic-acid assay
# [14] = system: Nucleic Acid; experiment: Binding affinity to 5'-AAGCTA-3' DNA assessed as macroscopic binding constant K2 by surface plasmon resonance-biosensor method; type: nucleic-acid assay; in short: as §1
# [15] = system: Nucleic Acid; experiment: Binding affinity to DNA minor-groove 5'-ACGCGT-3' sequence at 9:500 of DNA/compound ratio by CD spectral analysis; type: nucleic-acid assay
# [16] = system: Nucleic Acid; experiment: Binding affinity to 5'-AAGCTA-3' DNA by surface plasmon resonance-biosensor method; type: nucleic-acid assay; in short: as §1
# [17] = system: Nucleic Acid; experiment: Binding affinity to 5'-ACACTT-3' DNA assessed as change in melting temperature at 1:3 of DNA/compound ratio by spectrophotometry; type: nucleic-acid assay; in short: as §3
# [18] = system: Nucleic Acid; experiment: Binding affinity to 5'-ACGCGT-3' DNA assessed as macroscopic binding constant K2 by surface plasmon resonance-biosensor method; type: nucleic-acid assay; in short: as §1
# [19] = system: Nucleic Acid; experiment: Binding affinity to 5'-AAGCTA-3' DNA assessed as macroscopic binding constant K1 by surface plasmon resonance-biosensor method; type: nucleic-acid assay; in short: as §1
# [20] = system: Nucleic Acid; experiment: Binding affinity to 5'-ACGCGT-3' DNA at 30:80 of DNA/compound ratio by isothermal titration calorimetry; type: nucleic-acid assay
# In short: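 ITC by the model-free method at 25 °C in 0.01 M cacodylic acid. Polyamide at 80 µM was injected into 30 µM DNA in 30 × 10 µL injections, every 300 s after a 300 s delay, up to a mole ratio of about 0.6:1. Integrated heats were corrected for nonspecific heats including dilution, and normalized ΔH was fitted linearly against mole ratio.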
# [21] = system: Nucleic Acid; experiment: Binding affinity to 5'-AAATTT-3' DNA by surface plasmon resonance-biosensor method; type: nucleic-acid assay; in short: as §1
# [22] = system: Nucleic Acid; experiment: Binding affinity to 5'-ACACTT-3' DNA at 9:500 of DNA/compound ratio by CD spectral analysis; type: nucleic-acid assay
# [23] = system: Nucleic Acid; experiment: Binding affinity to 5'-ACACGT-3' sequence in 125 bp 5'-[32P]-radiolabeled DNA at 100 uM after 30 mins by DNase1 footprinting analysis; type: nucleic-acid assay; in short: as §2
# [24] = system: Nucleic Acid; experiment: Binding affinity to 5'-ACGCGT-3' sequence in 125 bp 5'-[32P]-radiolabeled DNA at 20 uM after 30 mins by DNase1 footprinting analysis; type: nucleic-acid assay; in short: as §2
# [25] = system: Nucleic Acid; experiment: Binding affinity to 5'-AGCGCT-3' sequence in 125 bp 5'-[32P]-radiolabeled DNA at 100 uM after 30 mins by DNase1 footprinting analysis; type: nucleic-acid assay; in short: as §2
# [26] = system: Nucleic Acid; experiment: Binding affinity to 5'-ACCGGT-3' sequence in 125 bp 5'-[32P]-radiolabeled DNA at 100 uM after 30 mins by DNase1 footprinting analysis; type: nucleic-acid assay; in short: as §2
Compound,K [4],ΔTm [8],ΔTm [9],Activity [10],Activity [11],Kb [12],K [14],Activity [15],Kb [16],ΔTm [17],K [18],K [19],Activity [20],Activity [21],also measured
CN(C)CCNC(=O)c1nc(NC(=O)c2cc(NC(=O)c3nc(NC=O)cn3C)cn2CCCN)cn1C.Cl,–,–,–,–,–,–,–,–,–,–,–,–,–,–,solubility [1]: soluble
CN(C)CCNC(=O)c1nc(NC(=O)c2cc(NC(=O)c3nc(NC=O)cn3C)cn2C)cn1C,1.9 ×10⁸ /M,1 °C,9 °C,Active,–,–,–,–,–,–,–,–,–,–,K [2]: 5.3 ×10⁴ /M; K [3]: 2.2 ×10⁵ /M; K [5]: 1.9 ×10⁸ /M; K [6]: 5.3 ×10⁴ /M; Activity [7]: Active
CN(C)CCNC(=O)c1nc(NC(=O)c2cc(NC(=O)c3nc(NC(=O)c4ccccc4)cn3C)cn2CCCN)cn1C,8.7 ×10⁵ /M,7.6 °C,> 25 °C,Active,Active,1.5 ×10⁷ /M,1.2 ×10⁷ /M,Active,2.1 ×10⁶ /M,0 °C,2.7 ×10⁸ /M,2.9 ×10⁵ /M,Active,inactive,Activity [13]: Active; Activity [22]: Active
CN(C)CCNC(=O)c1nc(NC(=O)c2cc(NC(=O)c3nc(NC(=O)c4ccccc4)cn3C)cn2C)cn1C,6.1 ×10⁴ /M,0 °C,9 °C,–,Active,4.8 ×10⁶ /M,2.8 ×10⁵ /M,Active,2.5 ×10⁵ /M,0 °C,3.7 ×10⁸ /M,2.3 ×10⁵ /M,Active,inactive,Activity [23]: inactive; Activity [24]: Active; Activity [25]: inactive; Activity [26]: inactive
